# Experiments:
# PBMC = test: Antiproliferative activity against ConA-stimulated human PBMC after 72 hrs by BrdU incorporation assay; format: functional, cell-based
# How it was run: (§1)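 Cells grown in RPMI at 37 °C, 5% CO2, then serum-starved 12 h. PBMC stimulated with ConA 10 µg/mL; Jurkat need no stimulation. 1 × 10^5 cells cultured 3 days with or without inhibitor, duplicate wells. Labelled with 10 µM BrdU, DNA denatured, anti-BrdU-POD added, colorimetric TMB read-out; IC50 derived.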
# Jurkat = test: Antiproliferative activity against human Jurkat cells after 72 hrs by BrdU incorporation assay; format: functional, cell-based; how it was run: as §1
IC50 (Jurkat) [µM],Structure (SMILES),IC50 (PBMC) [µM]
0.8,Oc1cc(-c2nc(Nc3ccc4c(c3)OCO4)c3ccccc3n2)cc(O)c1O,5.5
3.24,Oc1cc(-c2nc(Nc3ccc(OC(F)(F)F)cc3)c3ccccc3n2)cc(O)c1O,2.78
2.6,COc1cc(-c2nc(Nc3ccc(C)cc3C)c3ccccc3n2)cc(OC)c1OC,0.75
0.6,COc1cc(-c2nc(Nc3ccc4cn[nH]c4c3)c3ccccc3n2)cc(OC)c1OC,0.45
0.7,COc1cc(-c2nc(Nc3ccc4[nH]ncc4c3)c3ccccc3n2)cc(OC)c1OC,0.6
0.53,COc1cc(-c2nc(Nc3ccc(Cl)cc3)c3ccccc3n2)cc(OC)c1OC,0.3
4.25,CCCCCCCCOc1ccc(Nc2nc(-c3cc(O)c(O)c(O)c3)nc3ccccc23)cc1,4.53
0.71,Oc1cc(-c2nc(Nc3ccc4[nH]ncc4c3)c3ccccc3n2)cc(O)c1O,0.78
0.38,COc1cc(-c2nc(Nc3ccccc3)c3ccccc3n2)cc(OC)c1OC,0.28
1.5,COc1cc(-c2nc(Nc3ccc4nc[nH]c4c3)c3ccccc3n2)cc(OC)c1OC,0.43
5.5,Oc1cc(-c2nc(Nc3ccccc3)c3ccccc3n2)cc(O)c1O,0.65
0.6,COc1cc(-c2nc(NCc3ccccc3)c3ccccc3n2)cc(OC)c1OC,3.25
1.12,Oc1ccc(Nc2nc(-c3cc(O)c(O)c(O)c3)nc3ccccc23)cc1,0.97
5.43,COc1ccc(CNc2nc(-c3cc(O)c(O)c(O)c3)nc3ccccc23)cc1,3.26
3.7,Cc1ccc(Nc2nc(-c3cc(O)c(O)c(O)c3)nc3ccccc23)c(C)c1,0.73
2.57,Oc1cc(-c2nc(Nc3ccc4nc[nH]c4c3)c3ccccc3n2)cc(O)c1O,4.34
0.48,COc1cc(-c2nc(NCc3ccc(N)cc3)c3ccccc3n2)cc(OC)c1OC,0.38

# — ChEMBL document CHEMBL1221292, “Design, synthesis, and evaluation of quinazoline T cell proliferation inhibitors” (Bioorg Med Chem, 2010)
